Series [1] concerns the target T1, Cannabinoid receptor 2 (Homo sapiens, UniProt P34972). Description: Agonist activity at human CB2 receptor expressed in CHO cells assessed as [35S]-GTPgammaS binding preincubated for 25 mins measured after 30 mins by scintillation proximity assay. In kind it is functional, cell-based. In general terms: GTPγS is a poorly hydrolysed GTP analogue; its binding reports G protein activation.

For series [2], the target named is T1, Cannabinoid receptor 2. Description: Agonist activity at human CB2 receptor expressed in CHO cells assessed as [35S]-GTPgammaS binding preincubated for 25 mins measured after 30 mins by scintillation proximity assay relative to control. In kind it is functional, cell-based.
In series [3] the target is T2, Cannabinoid receptor 1 (Homo sapiens, UniProt P21554). Description: Agonist activity at human CB1 receptor expressed in CHO cells assessed as [35S]-GTPgammaS binding preincubated for 25 mins measured after 30 mins by scintillation proximity assay. In kind it is functional, cell-based.
T2 sequence (P21554 whole entry): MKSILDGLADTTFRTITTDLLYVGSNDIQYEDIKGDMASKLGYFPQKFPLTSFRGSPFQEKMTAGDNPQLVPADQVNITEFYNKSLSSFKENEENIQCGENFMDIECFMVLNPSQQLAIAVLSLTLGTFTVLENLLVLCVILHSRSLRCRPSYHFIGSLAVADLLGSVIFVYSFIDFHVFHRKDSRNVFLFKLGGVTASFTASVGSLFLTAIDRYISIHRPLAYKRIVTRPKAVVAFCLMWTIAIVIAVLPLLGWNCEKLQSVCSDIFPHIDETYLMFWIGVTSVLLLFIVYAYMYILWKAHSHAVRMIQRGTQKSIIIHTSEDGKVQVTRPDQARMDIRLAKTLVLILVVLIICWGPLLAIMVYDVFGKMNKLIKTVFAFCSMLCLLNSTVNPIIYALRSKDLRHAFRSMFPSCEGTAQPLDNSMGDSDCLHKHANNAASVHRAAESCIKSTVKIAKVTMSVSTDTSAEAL
A short description of series [4]: Drug metabolism in dog liver microsomes at 4 uM after 30 mins by LC-ESI/MS analysis. It is filed as ADME, Canis lupus familiaris, Microsome. The settings on record: read-out: Drug metabolism.
Series [5] in a line: Drug metabolism in rat liver microsomes at 4 uM after 30 mins by LC-ESI/MS analysis. As to conditions: read-out: Drug metabolism. It is filed as ADME, Microsome. In general terms: Liver microsomes are vesicles of endoplasmic reticulum, rich in cytochrome P450 enzymes.
A short description of series [6]: Drug metabolism in human liver microsomes at 4 uM after 30 mins by LC-ESI/MS analysis. It is filed as ADME, Microsome. As to conditions: read-out: Drug metabolism.
Series [7] is described as follows: Solubility of the compound in simulated gastrointestinal fluid at pH 6.8. In kind it is physicochemical. The procedure, abridged:
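Solubility determined in simulated GI fluid at pH 6.8.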

For series [8], the species on record is Homo sapiens. Description: Selectivity ratio of EC50 for human CB1 receptor to EC50 for human CB2 receptor.
Series [9] deals with Rattus norvegicus. Description: Induction of hypothermia in monoiodoacetic acid rat model of osteoarthritic pain at 0.5 mg/kg, ip. Also on record: dose 0.5 mg/kg, route intraperitoneal. In kind it is organism-based. The settings on record: in vivo. In outline:
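Rats given the non-selective cannabinoid agonist (positive control) at 0.5 mg/kg ip. Body temperature drop was the read-out, used as an in vivo marker of central CB1 receptor activation.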

The target in series [10] is T2, Cannabinoid receptor 1. Description: Agonist activity at human CB1 receptor expressed in CHO cells assessed as [35S]-GTPgammaS binding preincubated for 25 mins measured after 30 mins by scintillation proximity assay relative to control. In kind it is functional, cell-based.
The subject of series [11] is Rattus norvegicus. Description: Analgesic activity in monoiodoacetic acid rat model of osteoarthritic pain assessed as decrease in pain at 3 mg/kg, po measured after 29 days relative to control. It is filed as functional, organism-based. Also on record: dose 3 mg/kg.
Series [12] is described as follows: Dissociation constant, pKa of the compound. It is filed as physicochemical.
The subject of series [13] is Rattus norvegicus. Description: Analgesic activity in monoiodoacetic acid rat model of osteoarthritic pain assessed as decrease in pain at 10 mg/kg, po pretreated with CB2 antagonist SR144528 at 3 mg/kg, ip administered 30 mins prior to compound treatment. It is filed as functional, organism-based. In outline:
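SR-144528 given at 3 mg/kg ip 30 min before the oral test dose (10 mg/kg) in the rodent monoiodoacetic acid osteoarthritic knee pain model.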

The subject of series [14] is Rattus norvegicus. Description: Analgesic activity in monoiodoacetic acid rat model of osteoarthritic pain assessed as decrease in pain at 10 mg/kg, po measured after 29 days relative to control. In kind it is functional, organism-based. Also noted: dose 10 mg/kg.
Series [15] deals with Rattus norvegicus. Description: Hepatic clearance in Sprague-Dawley rat at 1 mg/kg, iv. The settings on record: in vivo. In kind it is ADME, organism-based, Liver. Also on record: dose 1 mg/kg, route intravenous. In outline:
(§1)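 Male Sprague–Dawley rats dosed 1 mg/kg iv and 1 mg/kg po; plasma pharmacokinetic parameters derived from the iv and oral arms.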

Series [16] can be described thus: Volume of distribution in Sprague-Dawley rat at 1 mg/kg, iv. In kind it is ADME, organism-based. Also on record: dose 1 mg/kg, route intravenous. As to conditions: in vivo. In outline: as §1
A short description of series [17]: Oral bioavailability in Sprague-Dawley rat at 1 mg/kg. As to conditions: in vivo. It is filed as ADME, organism-based. The procedure, abridged: as §1
For a further series, the target named is Cytochrome P450 2D6 (Homo sapiens, UniProt P10635). Description: Inhibition of CYP2D6. It is filed as ADME.
Chain of Cytochrome P450 2D6 (P10635 whole entry): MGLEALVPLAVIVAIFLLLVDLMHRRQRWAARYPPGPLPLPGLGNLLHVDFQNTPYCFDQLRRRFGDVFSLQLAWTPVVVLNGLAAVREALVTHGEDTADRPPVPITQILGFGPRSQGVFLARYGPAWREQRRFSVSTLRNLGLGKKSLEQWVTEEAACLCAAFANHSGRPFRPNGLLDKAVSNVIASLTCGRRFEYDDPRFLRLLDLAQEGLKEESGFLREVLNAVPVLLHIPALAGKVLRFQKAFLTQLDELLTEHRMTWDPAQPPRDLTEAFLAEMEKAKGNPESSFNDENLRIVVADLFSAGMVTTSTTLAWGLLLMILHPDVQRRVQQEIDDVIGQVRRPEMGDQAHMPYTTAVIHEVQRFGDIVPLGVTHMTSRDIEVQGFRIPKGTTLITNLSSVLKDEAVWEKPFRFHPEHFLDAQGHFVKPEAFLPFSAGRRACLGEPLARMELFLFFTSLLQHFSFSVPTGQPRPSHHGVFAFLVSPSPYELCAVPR
Series [18] in a line: (§2) Binding affinity to 5HT1. Also on record: species or system Homo sapiens.
Series [19] deals with Voltage-gated inwardly rectifying potassium channel KCNH2 (Homo sapiens, UniProt Q12809). Description: Displacement of [3H]dofetilide from human Erg expressed in human HEK293 cells. It is filed as cell-based. In outline: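 hERG affinity measured by [3H]-dofetilide displacement from hERG channels stably expressed in HEK293 cells.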
Chain of Voltage-gated inwardly rectifying potassium channel KCNH2 (Q12809 whole entry): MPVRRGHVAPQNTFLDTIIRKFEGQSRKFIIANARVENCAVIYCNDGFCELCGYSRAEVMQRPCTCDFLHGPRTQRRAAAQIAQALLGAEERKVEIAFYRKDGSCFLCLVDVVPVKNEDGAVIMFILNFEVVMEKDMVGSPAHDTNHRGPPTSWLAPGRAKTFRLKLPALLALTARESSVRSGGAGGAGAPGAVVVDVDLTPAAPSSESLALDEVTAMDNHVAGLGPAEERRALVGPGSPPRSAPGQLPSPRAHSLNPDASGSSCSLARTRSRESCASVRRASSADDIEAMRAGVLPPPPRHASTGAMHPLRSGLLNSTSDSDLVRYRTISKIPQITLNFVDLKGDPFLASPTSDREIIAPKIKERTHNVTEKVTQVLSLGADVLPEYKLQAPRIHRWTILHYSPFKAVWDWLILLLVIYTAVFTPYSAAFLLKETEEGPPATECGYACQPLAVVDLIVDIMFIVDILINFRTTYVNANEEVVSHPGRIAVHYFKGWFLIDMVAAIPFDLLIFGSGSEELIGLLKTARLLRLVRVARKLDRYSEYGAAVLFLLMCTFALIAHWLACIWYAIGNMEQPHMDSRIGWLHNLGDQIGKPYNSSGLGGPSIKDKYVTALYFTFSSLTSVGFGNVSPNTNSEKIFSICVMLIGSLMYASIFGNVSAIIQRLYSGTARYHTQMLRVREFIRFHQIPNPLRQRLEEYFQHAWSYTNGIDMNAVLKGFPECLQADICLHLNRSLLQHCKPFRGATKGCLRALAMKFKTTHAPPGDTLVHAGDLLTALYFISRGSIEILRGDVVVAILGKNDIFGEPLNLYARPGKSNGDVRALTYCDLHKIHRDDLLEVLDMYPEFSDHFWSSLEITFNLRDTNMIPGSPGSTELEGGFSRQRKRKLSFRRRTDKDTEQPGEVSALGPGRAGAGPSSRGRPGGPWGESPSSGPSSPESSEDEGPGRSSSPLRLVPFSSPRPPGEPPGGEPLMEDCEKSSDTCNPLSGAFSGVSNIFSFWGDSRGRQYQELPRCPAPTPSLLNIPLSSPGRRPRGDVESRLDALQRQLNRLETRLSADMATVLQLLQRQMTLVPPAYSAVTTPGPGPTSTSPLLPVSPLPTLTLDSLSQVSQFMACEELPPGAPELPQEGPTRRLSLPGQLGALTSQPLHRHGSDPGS
For orientation: In a radioligand displacement assay an active substance lowers the binding of a labelled ligand.

Series [20] concerns the target T3, Cannabinoid receptor 2 (Rattus norvegicus, UniProt Q9QZN9).
T3 sequence (Q9QZN9 whole entry): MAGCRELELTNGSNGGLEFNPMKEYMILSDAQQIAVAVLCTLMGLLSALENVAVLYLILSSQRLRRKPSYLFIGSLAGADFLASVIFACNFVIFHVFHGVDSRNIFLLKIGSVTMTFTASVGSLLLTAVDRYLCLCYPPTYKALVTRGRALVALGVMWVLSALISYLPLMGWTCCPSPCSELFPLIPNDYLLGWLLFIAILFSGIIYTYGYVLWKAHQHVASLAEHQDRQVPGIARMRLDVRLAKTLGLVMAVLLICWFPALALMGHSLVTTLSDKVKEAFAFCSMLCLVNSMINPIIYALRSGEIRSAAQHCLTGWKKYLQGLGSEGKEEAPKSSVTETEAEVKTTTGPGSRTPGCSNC
Description: Displacement of [3H]-CP-55,940 from rat CB2 receptor expressed in CHO cells. It is filed as cell-based.

Series [21] concerns the target T1, Cannabinoid receptor 2. Description: Displacement of [3H]-CP-55,940 from human CB2 receptor expressed in CHO cells. It is filed as cell-based.
Series [22] can be described thus: Lipophilicity, log P of the compound. It is filed as physicochemical. As to conditions: octanol/water.
A short description of series [23]: Ratio of drug uptake in brain to plasma of Sprague-Dawley rat. The settings on record: read-out: BPR. In kind it is ADME.
The nature of series [24]: Aqueous solubility of the compound at pH 7. As to conditions: buffer. In kind it is physicochemical.
Another series addresses cytochrome P450 (Homo sapiens, UniProt P04798+P05177+P05181+P08684+P10632+P10635+P11509+P11712+P13584+P20813+P20815+P20853+P24462+P24903+P33260+P33261+P51589+P78329+P98187+Q02928+Q08477+Q16678+Q16696+Q5TCH4+Q6VVX0+Q7Z449+Q8TAV3+Q96SQ9+Q9HB55). Description: Inhibition of cytochrome P450. It is filed as ADME.
Series [25] is filed under the species Homo sapiens. The series is described as §2.

SMILES strings stand for the structures. Converted amounts (≈) assume the structure as drawn. The source made the active and inactive calls. The calls are words filed in the database; no cut-off is given here.

By EC50 is commonly meant the midpoint of the concentration-response curve. For orientation: solubility means the dissolved amount per volume that the medium holds. A higher solubility goes with a readily soluble substance. Broadly, the pKa is the pH at which an ionisable group is half protonated. Read a low pKa as a stronger acid or weaker base. As a reminder, the Vd is a proportionality between amount in the body and measured concentration, not a real space. Higher therefore signals wide distribution into tissue. As a reminder, the bioavailability is dose-corrected exposure relative to a reference, in per cent. A higher bioavailability goes with good availability. As a reminder, the IC50 is the concentration that inhibits the measured activity by half. A low value points to higher potency. Usually Ki stands for a measure of affinity in units of concentration, obtained from inhibition or displacement. A low value points to tighter binding. Usually logP stands for the decadic logarithm of the partition coefficient of the neutral form, usually between octanol and water.

T1 sequence (P34972 whole entry): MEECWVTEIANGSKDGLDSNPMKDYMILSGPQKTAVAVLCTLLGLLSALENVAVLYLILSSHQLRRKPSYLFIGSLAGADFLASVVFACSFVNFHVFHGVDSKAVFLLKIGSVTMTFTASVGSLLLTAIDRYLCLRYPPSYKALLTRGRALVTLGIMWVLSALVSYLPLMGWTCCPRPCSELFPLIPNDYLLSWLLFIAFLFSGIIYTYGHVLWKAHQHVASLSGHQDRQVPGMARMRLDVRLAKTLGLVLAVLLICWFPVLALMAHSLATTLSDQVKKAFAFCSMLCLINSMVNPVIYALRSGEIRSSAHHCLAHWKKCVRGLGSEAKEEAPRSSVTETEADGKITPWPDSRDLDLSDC

Take `CC(=O)N1CCN(c2nc(C)nc3sc(-c4ccccc4)cc23)CC1`: the EC50 is 184 nM at Cannabinoid receptor 2 [1] and > 100000 nM on Cannabinoid receptor 1 [3]. Besides, the Efficacy at Cannabinoid receptor 2 [2] turned out to be 95.4%. The metabolised at 0.5 h, 4 µM in series [4] is 62%; in series [5], 28%; in [6], 25%. In series [7], this compound showed a solubility of 41 µM (≈ 14.5 µg/mL). Further, the Ratio EC50 in the series listed under Homo sapiens [8] was > 543.
For `CCCCCCC(C)(C)c1ccc([C@@H]2C[C@H](O)CC[C@H]2CCCO)c(O)c1` [CP-55940], the Activity result with Rattus norvegicus [9] is reported as “Toxic”.
Turning to `Cc1nc(N2CCN(C)CC2)c2cc(-c3ccccc3)sc2n1`, the EC50 at Cannabinoid receptor 2 [1] came to 44.4 nM; on Cannabinoid receptor 1 [3], 5910 nM. Further, the Efficacy on Cannabinoid receptor 2 [2] worked out at 90.6%; at Cannabinoid receptor 1 [10], 70.9%. Besides, the results for the metabolised at 0.5 h, 4 µM in [4], in series [5] and in series [6] were 97%, 95% and 56%, respectively. Also, the Ratio EC50 in the series filed under Homo sapiens [8] is 133.
As for `O=C(O)Cc1ccccc1Nc1c(Cl)cccc1Cl`, in the series with Rattus norvegicus [11], the outcome was Active.
Consider `Cc1nc(N2CCC(C)CC2)c2cc(-c3ccccc3)sc2n1`, for which the EC50 is 199 nM on Cannabinoid receptor 2 [1] and > 100000 nM on Cannabinoid receptor 1 [3]. The Efficacy on Cannabinoid receptor 2 [2] came to 85.3%. Further, the metabolised at 0.5 h, 4 µM in series [4] is 75%; in [5] it was 93%; in [6], 49%. For the same compound, the Ratio EC50 in the series listed under Homo sapiens [8] was > 502.
On to `COC(=O)NCCn1c(-c2ccccc2Cl)nc2c(N3CCN(C)CC3)nc(C)nc21`, for which the EC50 is 47.5 nM on Cannabinoid receptor 2 [1] and > 100000 nM on Cannabinoid receptor 1 [3]. In addition, the Efficacy on Cannabinoid receptor 2 [2] is 79.5%. For the same compound, the metabolised at 0.5 h, 4 µM in series [4] was found to be 62%; in series [5], 25%; in [6], 14%. In addition, the Ratio EC50 in the series filed under Homo sapiens [8] was > 2110.
Take `CCN1CCN(c2nc(C)nc3sc(-c4ccccc4)cc23)CC1`: the EC50 on Cannabinoid receptor 2 [1] stood at 24.8 nM; at Cannabinoid receptor 1 [3] it was 2600 nM. In addition, the Efficacy stood at 84.5% at Cannabinoid receptor 2 [2] and 73.6% at Cannabinoid receptor 1 [10]. In series [12], the pKa came out at 7.5. For the same compound, the metabolised at 0.5 h, 4 µM in [4] came out at 97%; in [5], 94%; in [6] it was 73%. Further, the result with Rattus norvegicus [13] was inactive. The result in the series on Rattus norvegicus [14] was Active. The compound also returned a CLH with Rattus norvegicus [15] of 90 mL/min/kg. The Vd in [16] was found to be 10 L/kg. Further, the bioavailability in series [17] worked out at 91%. The results for the IC50 (at Cytochrome P450 2D6; in series [19]) were 3000 nM and > 10000 nM, respectively. For the same compound, the Ki was 1000 nM in series [18], 16 nM at Cannabinoid receptor 2 [20] and 82 nM at Cannabinoid receptor 2 [21]. In [7], the solubility is > 200 µM. The logP in [22] was determined as 3.7. In the series listed under Homo sapiens [8], the Ratio EC50 stood at 104.
Turning to `CCN1CCN(c2nc(C)nc3c2nc(-c2ccccc2Cl)n3C)CC1`, the Kp in series [23] was determined as 1. In addition, in series [24], the solubility is > 2000 µg/mL. For the same compound, on cytochrome P450, the IC50 was > 10000 nM. In addition, the outcome in the series listed under Homo sapiens [25] was Active. Also, the logP in series [22] stood at 3.1.
